Measured values: ChEMBL document CHEMBL4411301, “Design, Biological Evaluation, and Molecular Modeling of Tetrahydroisoquinoline Derivatives: Discovery of A Potent P-Glycoprotein Ligand Overcoming Multidrug Resistance in Cancer Stem Cells” (J Med Chem, 2019)

Legend:
Assay type in all cases: cell-based; call rule not given here
[1] = biological target: ATP-dependent translocase ABCB1 (Homo sapiens, UniProt P08183); assay: Inhibition of MDR1 (unknown origin) expressed in MDCK cells assessed as increase in calcein-AM accumulation after 30 mins by calcein-AM dye based fluorescence assay
In short: (§1)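 MDCK-MDR1 or MDCK-MRP1 cells seeded at 30,000/well and grown to confluence overnight. Compound (0.1–100 µM final, in medium) incubated 30 min at 37 °C, then calcein-AM added (2.5 µM final) for 30 min. Cells washed with ice-cold PBS and read at ex 485/em 535 nm. EC50 fitted from % fluorescence increase over untreated vs log dose. Mean ± SEM, three experiments in triplicate.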

[2] = biological target: Multidrug resistance-associated protein 1 (Homo sapiens, UniProt P33527); assay: Inhibition of MRP1 (unknown origin) expressed in MDCK cells assessed as increase in calcein-AM accumulation incubated for 30 mins by calcein-AM dye based fluorescence assay; in short: as §1
[3] = biological target: T1, Broad substrate specificity ATP-binding cassette transporter ABCG2 (Homo sapiens, UniProt Q9UNQ0); assay: Inhibition of BCRP (unknown origin) expressed in MDCK cells assessed as reduction in Hoechst 33342 efflux preincubated for 30 mins followed by Hoechst 3334 addition measured after 30 mins by fluorescence assay
T1 sequence (Q9UNQ0 whole entry): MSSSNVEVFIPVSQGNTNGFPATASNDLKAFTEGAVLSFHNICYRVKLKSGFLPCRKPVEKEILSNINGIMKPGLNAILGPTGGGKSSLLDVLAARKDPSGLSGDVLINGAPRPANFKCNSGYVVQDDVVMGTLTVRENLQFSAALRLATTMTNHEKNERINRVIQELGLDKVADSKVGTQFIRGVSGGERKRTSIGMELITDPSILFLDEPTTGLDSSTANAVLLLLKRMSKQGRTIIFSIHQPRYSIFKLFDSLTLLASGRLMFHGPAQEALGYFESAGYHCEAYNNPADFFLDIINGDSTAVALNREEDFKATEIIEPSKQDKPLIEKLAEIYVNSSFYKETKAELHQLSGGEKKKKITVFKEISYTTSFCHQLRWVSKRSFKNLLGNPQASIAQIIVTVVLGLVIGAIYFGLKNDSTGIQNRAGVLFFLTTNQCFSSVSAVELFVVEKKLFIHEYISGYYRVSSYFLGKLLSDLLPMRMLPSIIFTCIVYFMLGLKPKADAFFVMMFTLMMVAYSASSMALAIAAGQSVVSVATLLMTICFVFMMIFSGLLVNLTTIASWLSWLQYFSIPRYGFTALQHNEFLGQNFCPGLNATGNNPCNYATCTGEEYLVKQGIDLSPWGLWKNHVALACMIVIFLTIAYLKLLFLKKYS
In short: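 MDCK-BCRP monolayers (30,000 cells/well, confluent overnight) preincubated 30 min at 37 °C with compound (0.1–100 µM final). Hoechst 33342 then added (8 µM final) for 30 min. Cells fixed 20 min in 4% PFA, washed with ice-cold PBS and read at ex 340/em 485 nm. EC50 fitted from % fluorescence increase over basal vs log dose. Mean ± SEM, three experiments in triplicate.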

[4] = biological target: MDR1 (ABCB1, P-glycoprotein) (Homo sapiens, UniProt P08183); assay: Activity at MDR1 in human Caco2 cells assessed as efflux ratio of apparent permeability from basolateral to apical side over apical to basolateral side; settings: Caco-2
In short: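 Caco-2 cells grown 21 days on filter inserts, then washed with HBSS and equilibrated 30 min at 37 °C. Compound at 100 µM added to the donor side and incubated 120 min at 37 °C. Papp in nm/s calculated as (VA/Area) × ([drug]acceptor/[drug]initial)/time, membrane area 0.11 cm2. BA/AB ratio from two independent experiments.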

ATP-dependent translocase ABCB1, sequence (P08183 whole entry): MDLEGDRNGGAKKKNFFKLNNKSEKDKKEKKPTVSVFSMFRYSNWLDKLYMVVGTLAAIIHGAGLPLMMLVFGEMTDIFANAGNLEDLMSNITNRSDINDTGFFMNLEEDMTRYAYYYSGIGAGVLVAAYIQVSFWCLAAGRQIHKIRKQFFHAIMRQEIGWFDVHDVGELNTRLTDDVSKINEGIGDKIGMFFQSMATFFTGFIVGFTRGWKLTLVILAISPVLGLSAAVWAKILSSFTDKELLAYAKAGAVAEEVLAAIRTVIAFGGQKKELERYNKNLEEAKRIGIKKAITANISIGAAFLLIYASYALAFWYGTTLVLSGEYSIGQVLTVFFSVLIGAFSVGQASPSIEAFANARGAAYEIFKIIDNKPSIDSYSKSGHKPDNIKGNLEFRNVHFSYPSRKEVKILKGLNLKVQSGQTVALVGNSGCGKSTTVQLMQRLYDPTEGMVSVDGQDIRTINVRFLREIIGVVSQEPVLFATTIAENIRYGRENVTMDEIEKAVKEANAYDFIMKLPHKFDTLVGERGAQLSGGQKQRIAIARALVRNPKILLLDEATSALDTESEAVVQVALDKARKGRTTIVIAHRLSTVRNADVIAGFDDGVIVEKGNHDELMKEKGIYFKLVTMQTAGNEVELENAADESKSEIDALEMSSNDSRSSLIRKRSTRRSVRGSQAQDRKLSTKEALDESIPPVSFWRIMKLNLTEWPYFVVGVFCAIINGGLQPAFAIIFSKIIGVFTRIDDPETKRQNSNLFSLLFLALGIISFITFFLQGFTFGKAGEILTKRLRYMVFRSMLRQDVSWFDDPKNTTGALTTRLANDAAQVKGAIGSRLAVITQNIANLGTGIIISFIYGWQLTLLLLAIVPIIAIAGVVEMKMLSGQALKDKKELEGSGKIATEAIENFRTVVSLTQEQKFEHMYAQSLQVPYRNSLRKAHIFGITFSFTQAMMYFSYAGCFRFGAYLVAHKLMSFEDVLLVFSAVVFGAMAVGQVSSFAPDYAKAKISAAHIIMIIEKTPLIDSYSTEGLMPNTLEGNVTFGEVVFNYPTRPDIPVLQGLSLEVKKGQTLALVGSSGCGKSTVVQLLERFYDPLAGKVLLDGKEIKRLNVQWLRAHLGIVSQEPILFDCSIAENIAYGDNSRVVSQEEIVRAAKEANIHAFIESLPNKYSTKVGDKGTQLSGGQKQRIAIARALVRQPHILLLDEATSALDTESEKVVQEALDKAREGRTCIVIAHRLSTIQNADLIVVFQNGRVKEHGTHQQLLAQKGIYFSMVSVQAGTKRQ
MDR1 (ABCB1, P-glycoprotein), sequence (P08183 whole entry): as above
Multidrug resistance-associated protein 1, sequence (P33527 whole entry): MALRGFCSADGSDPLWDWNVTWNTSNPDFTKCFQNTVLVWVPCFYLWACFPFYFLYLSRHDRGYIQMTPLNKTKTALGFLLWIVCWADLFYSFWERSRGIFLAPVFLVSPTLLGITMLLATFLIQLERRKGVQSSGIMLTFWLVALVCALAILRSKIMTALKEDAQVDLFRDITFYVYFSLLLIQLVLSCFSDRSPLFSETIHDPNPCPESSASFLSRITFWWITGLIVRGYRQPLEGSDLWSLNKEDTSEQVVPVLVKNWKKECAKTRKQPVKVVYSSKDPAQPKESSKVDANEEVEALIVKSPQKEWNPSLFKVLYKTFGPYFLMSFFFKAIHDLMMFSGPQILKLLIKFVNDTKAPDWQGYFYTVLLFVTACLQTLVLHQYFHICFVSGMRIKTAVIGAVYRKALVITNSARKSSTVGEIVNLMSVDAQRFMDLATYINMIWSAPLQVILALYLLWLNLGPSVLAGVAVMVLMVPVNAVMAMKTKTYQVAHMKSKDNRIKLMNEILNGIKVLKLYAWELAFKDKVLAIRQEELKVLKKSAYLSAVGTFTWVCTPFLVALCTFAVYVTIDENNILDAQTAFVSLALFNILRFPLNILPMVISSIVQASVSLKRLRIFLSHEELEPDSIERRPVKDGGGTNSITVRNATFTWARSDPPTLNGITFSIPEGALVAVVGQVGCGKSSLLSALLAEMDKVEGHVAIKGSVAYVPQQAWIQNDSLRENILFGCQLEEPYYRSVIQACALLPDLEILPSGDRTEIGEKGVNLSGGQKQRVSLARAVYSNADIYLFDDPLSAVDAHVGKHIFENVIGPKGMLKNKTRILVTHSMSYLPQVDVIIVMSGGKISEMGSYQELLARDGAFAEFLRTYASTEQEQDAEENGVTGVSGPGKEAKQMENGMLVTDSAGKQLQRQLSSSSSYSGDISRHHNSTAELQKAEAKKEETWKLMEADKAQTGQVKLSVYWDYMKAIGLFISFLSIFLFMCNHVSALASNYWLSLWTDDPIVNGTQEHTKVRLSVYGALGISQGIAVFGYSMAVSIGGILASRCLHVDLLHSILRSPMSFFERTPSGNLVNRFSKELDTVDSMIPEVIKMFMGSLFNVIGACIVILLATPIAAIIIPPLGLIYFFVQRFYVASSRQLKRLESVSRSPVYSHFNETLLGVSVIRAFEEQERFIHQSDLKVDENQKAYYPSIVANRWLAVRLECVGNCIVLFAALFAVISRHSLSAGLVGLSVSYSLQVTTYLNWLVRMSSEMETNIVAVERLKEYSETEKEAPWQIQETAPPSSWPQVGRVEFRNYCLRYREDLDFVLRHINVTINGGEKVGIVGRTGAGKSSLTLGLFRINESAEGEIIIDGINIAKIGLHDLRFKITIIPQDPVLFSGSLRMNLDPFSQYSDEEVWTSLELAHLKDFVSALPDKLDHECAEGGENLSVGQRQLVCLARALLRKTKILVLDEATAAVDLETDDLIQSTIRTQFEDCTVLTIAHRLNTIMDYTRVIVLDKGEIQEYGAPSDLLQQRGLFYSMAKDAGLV

Structure (SMILES)	EC50 ([1]; read-out: EC50) [µM]	EC50 [2]	EC50 ([3]; mdck)	efflux ratio [4]	EC50 ([1]; mdck)	EC50 ([3]; read-out: EC50) [µM]
COc1cc2c(cc1OC)CN(Cc1ccc(-c3ccc4c(c3)C(=O)C(=O)N4)cc1)CC2	21.4	Not Active	Not Active	8.1		
COc1cc2c(cc1OC)CN(Cc1ccc(-c3ccc(NC(=O)Nc4ccccc4)cc3)cc1)CC2	0.98	Not Active	Not Active	> 20		
CNC(=O)Nc1ccc(-c2ccc(CN3CCc4cc(OC)c(OC)cc4C3)cc2)cc1	3.1	Not Active	Not Active	12.8		
COc1cc2c(cc1OC)CN(Cc1ccc(-c3ccc4[nH]ccc4c3)cc1)CC2	21.2	Not Active	Not Active	1.9		
COc1cc2c(cc1OC)CN(Cc1ccc(-c3ccc(NC(=O)c4ccccc4)cc3)cc1)CC2		Not Active	Not Active	19.9	Not Active	
COc1cc2c(cc1OC)CN(Cc1ccc(-c3ccc(NC(C)=O)cc3)cc1)CC2	1.52	Not Active	Not Active	13.6		
COc1cc2c(cc1OC)CN(Cc1ccc(-c3ccc(O)cc3)cc1)CC2				1.3		
CCNC(=O)Nc1ccc(-c2ccc(CN3CCc4cc(OC)c(OC)cc4C3)cc2)cc1	1.7	Not Active	Not Active	9.3		
COc1cc2c(cc1OC)CN(Cc1ccc(-c3ccc4c(c3)C(N3CCc5cc(OC)c(OC)cc5C3)C(=O)N4)cc1)CC2 (stereo not drawn)	1.2	Not Active		8.5		1.8
